Rows were chosen to be rich in hits. Some 1.9% of all compounds tested hit in one or more screens of this group.
ABHD5-PLIN5 inh: ABHD5-PLIN5 interaction inhibitors, primary screen, cell lysate, split luciferase complementation, luminescence | 0.78% of 360,000 active | Split G. princeps luciferase complementation, 4 h | Perilipin-5 (Homo sapiens) + 1-acylglycerol-3-phosphate O-acyltransferase ABHD5 (Homo … | inhibition, % at 4 µM;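 active means inhibition above the mean inhibition across every tested compound plus 3 SD, cut at about 22% in these data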;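 further: 0% = DMSO only wells and the 100% control is not disclosed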
Rin1-Abl PPI inh: inhibitors of Rin1-Abl protein binding, primary screen, biochemical, TR-FRET; Tyrosine-protein kinase ABL1 (Homo sapiens) + Ras and Rab interactor 1 (Homo sapiens), …; 0.4% of 360,000 active; inhibition, % at 7.35 µM; in the data active means inhibition above about 5%, passing the limit was not always enough
Xi reactivation: activators of inactive X chromosome reactivation, primary screen, imaging, XiGFP fibroblasts, GFP high-content imaging, set 2; XiGFP mouse fibroblasts, % GFP-positive cells imaging, 3 d; cells co-treated with 5-aza-dC sensitizer; scaled so ellipticine positive control = 100%; activation, % at 7.58 µM; 0.055% of 360,000 active; AID 743238, 2013;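 active means mean normalized replicate activation at least 10% and every replicate at or above 10%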;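 further: 0% = median of on-plate neutral control wells and 100% = ellipticine 6 µM median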
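material = 68-5-11 XiGFP fibroblast line | medium = DMEM plus 5-aza-dC sensitizer | schedule = 3 days compound exposure | benchmarks = positive control ellipticine, 6 µM final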
NadD inh: inhibitors of S. aureus NadD, primary screen, biochemical, colorimetric, uHTS. purified NadD enzyme, colorimetric absorbance read-out. inhibition, % at 20 µM. 0.78% of 360,000 active; in the data active means inhibition above about 26%
Rpn11 block: Rpn11 (PSMD14) deubiquitinase inhibitors, primary screen, biochemical, fluorescence polarization, uHTS; 26S proteasome non-ATPase regulatory subunit 14 (Homo sapiens), O00487; human 26S proteasome, Ub4-pepOG fluorescence polarization; 20S core pre-blocked with epoxomicin; inhibition, % at 20 µM; 0.59% of 360,000 active; AID 588493, 2011;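 active means inhibition at 20 µM, scaled to each plate's controls, above about 33%, limit read from the data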
Target sequence (O00487 whole entry, looked up): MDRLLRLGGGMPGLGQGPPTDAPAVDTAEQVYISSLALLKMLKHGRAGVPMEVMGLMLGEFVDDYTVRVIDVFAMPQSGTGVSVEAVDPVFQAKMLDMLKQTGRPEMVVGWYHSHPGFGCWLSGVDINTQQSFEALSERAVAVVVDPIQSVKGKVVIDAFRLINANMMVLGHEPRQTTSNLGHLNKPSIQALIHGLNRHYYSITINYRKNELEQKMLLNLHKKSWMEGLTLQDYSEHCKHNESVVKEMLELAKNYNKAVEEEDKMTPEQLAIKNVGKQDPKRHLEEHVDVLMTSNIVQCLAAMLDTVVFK
* hit, by the source's call; · = no result given.

SMILES	ABHD5-PLIN5 inh	Rin1-Abl PPI inh	Xi reactivation	NadD inh	Rpn11 block
CCn1cc([N+](=O)[O-])c(C(=O)N2N=C(c3ccc4ccccc4c3)CC2c2cc(Br)ccc2O)n1 (stereo not drawn)	3	2	·	40*	4
C/C(=N\NC(=O)c1nnn(-c2nonc2N)c1CN1CCc2ccccc21)c1ccccc1O	-3	0	0	42*	-2
COc1ccc(CCn2c(C)cc(C(=O)COC(=O)c3ccc(NC(=O)CC#N)cc3)c2C)cc1	3	-3	·	40*	·
O=C(N=Nc1c(O)n(Cc2ccccc2)c2ccccc12)c1cc2ccccc2cc1O	1	2	0	40*	-7
O=C(CC(SCCO)c1ccc([N+](=O)[O-])cc1)c1ccco1 (stereo not drawn)	23*	0	0	-3	-1
C#CCOCCOCCOCCNc1nc(N2CCN(C(=O)CCCCCCCCCCNC(=O)[C@H](CCCCN)n3cc(CCCC(=O)O)nn3)CC2)nc(N2CCN(C(=O)CCCCCCCCCCNC(=O)[C@H](CCCCN)n3cc(CCCC(=O)O)nn3)CC2)n1	14	1	·	-2	-5
Cc1ccc(S(=O)(=O)N[C@@H]2CC[C@H](CCNC(=O)c3ccccc3F)O[C@H]2CO)cc1	·	·	-1	·	·
O=C(C1CCCC1)N1C[C@H]2[C@@H](c3ccccc31)[C@H](CO)N2C(=O)c1cccnc1	·	·	0	·	·
Cc1cccc(NC(=O)CN2C(=O)N/C(=C/c3cc(C)n(-c4ccncc4)c3C)C2=O)c1	0	-1	0	5	7
COc1ccc(Cn2cc3c(-c4ccc(F)cc4)nnc-3c3cc(OC)c(OC)cc32)cc1	10	-10	80*	14	28
C[C@@H]1CN([C@@H](C)CO)S(=O)(=O)c2ccc(C#CC3CC3)cc2O[C@H]1CN(C)Cc1ccc(F)cc1	·	·	18*	·	·
CC1OC2CC(=O)OC2C2=C1C(=O)c1c(O)cccc1C2=O (stereo not drawn)	101*	3	·	2	-45
COc1ccc(-c2nc(/C=C3\C(C)=Nc4ccccc43)c(O)o2)cc1	12	-1	0	17	·
CCCOc1ccc(NC(=O)C2CC(=O)N/C(=N/N=C(C)/C=C/c3ccc(N(C)C)cc3)S2)cc1 (stereo not drawn)	-2	-2	·	56*	·
Cn1c2ccccc2c2cc(/C=N/NC(=O)c3cc(O)cc(O)c3)ccc21	-12	-4	0	19	-6
O=C1N=C(N2CCOCC2)S/C1=C/c1ccc(-c2ccc(F)cc2)o1	4	-5	0	-1	1
CN(C)c1ccc(/C=C(\C#N)C(=O)Nc2nc3c(s2)CCN(Cc2ccccc2)C3)cc1	6	-9	·	33*	·
O=[N+]([O-])c1ccc(/C=N/NC(=S)Nc2ccc(Cl)cc2Cl)s1	-5	-2	13*	8	8
O=C(C[C@@H]1C=C[C@@H](NS(=O)(=O)c2ccccc2)[C@H](CO)O1)NCc1ccncn1	·	·	-1	·	·
Cc1ccc(O)c(N=Nc2ccc(S(=O)(=O)N3CCCC3)cc2)c1	4	-1	61*	-6	-5
COc1cccc(/C=C/C(=O)c2c(O)cc(C)oc2=O)c1O	6	6	·	-4	1
O=C(Cc1cccnc1)N1CC(=O)N2[C@H](CO)[C@@H](c3ccc(-c4cccc(F)c4)cc3)[C@@H]2C1	·	·	1	·	·
COc1ccc(NCc2nn(CC(=O)c3ccc(Br)cc3)c3[n+]2CCCCC3)cc1	6	0	0	7	28
COc1ccccc1C(=O)Nc1c(C(=O)N(CCN(C)C)Cc2ccco2)oc2ccccc12	22*	1	1	-5	-11
Cc1noc(C)c1NC(=O)Nc1ccc2c(c1)CC(=O)N([C@H](C)CO)C[C@H](C)[C@@H](CN(C)C(=O)Nc1cccc3ccccc13)O2	·	·	3	·	·
SMILES	ABHD5-PLIN5 inh	Rin1-Abl PPI inh	Xi reactivation	NadD inh	Rpn11 block
COc1ccc2c3c(n(C)c2c1)[C@@H](CO)N(C(=O)Nc1ccc(F)cc1)CC31CN(S(=O)(=O)c2cccs2)C1	·	·	1	·	·
CC(=O)c1ccc(NC(=O)c2ccc3nc(-c4ccco4)c(-c4ccco4)nc3c2)cc1	17	1	·	93*	34
COc1cccc(Cn2cnc3c(NS(=O)(=O)c4cccc(Cl)c4Cl)c(C)c(C)cc32)c1	1	-2	·	30*	15
C[C@H](CO)N1C[C@H](C)[C@@H](CN(C)CC2CC2)Oc2cc(C#CC(C)(C)O)ccc2S1(=O)=O	·	·	0	·	·
COC(=O)[C@@]1(Cc2ccccc2)[C@@H]2C(=CC(=O)[C@H]2CC(=O)C(=O)N(C)C)CN1C(=O)c1ccccc1	31*	2	·	2	6
CCn1c(C)cc(/C=C2/SC(=S)NC2=O)c1C	2	0	0	-4	15
CCN1[C@@H]2c3ccc(C4=CCCC4)c(=O)n3C[C@@H]2[C@@H](CO)[C@@H]1C(=O)NCCCN(C)C	·	·	0	·	·
COCc1cc(CNC(=O)C2CCC(=O)N(Cc3ccccc3F)C2)[nH]n1 (stereo not drawn)	-8	-5	0	-4	-12
Cc1ccc(C(C)C)c(OCc2ccc(C(=O)N/N=C/c3ccc(O)c(O)c3)cc2)c1	-3	7	0	34*	-4
O=C(Nc1c(C(=O)N2CCCC2)cnn1-c1ccccc1)c1cccc(F)c1	1	-4	·	-1	3
CNC(=O)C[C@@H]1CC[C@@H]2[C@@H](COc3ccc(NC(=O)c4cc(F)cc(F)c4)cc3C(=O)N2C)O1	·	·	0	·	·
NC(=S)n1[nH]c(-c2ccc([N+](=O)[O-])cc2)c(N=Nc2ccc(Cl)cc2)c1=O	-13	1	·	68*	21
CC[C@]12c3[nH]c4ccccc4c3CCN1C(=O)C(CC(=O)NC/C=C(\C)CCC=C(C)C)C[C@@H]2C(=O)N1CCN(C(=O)c2ccco2)CC1 (stereo partly drawn)	-5	-3	0	6	5
Cc1cc(O)c(C=O)c2c1C(=O)Oc1c(CO)c(O)c3c(c1O2)C(O)OC3=O (stereo not drawn)	73*	4	·	34*	·
COc1ccccc1C(NC(C)=O)c1cc(Cl)c2cccnc2c1O (stereo not drawn)	-6	5	1	6	8
O=S(=O)(c1ccccc1)N1C[C@H]2[C@@H](c3ccccc31)[C@H](CO)N2Cc1ccccc1	·	·	0	·	·
O=C(/C=C/c1ccc(Br)o1)OCc1nc2ccsc2c(=O)[nH]1	6	-1	·	53*	·
O=C(O)COc1ccccc1C(Nc1cccnc1)c1cc(Cl)c2cccnc2c1O (stereo not drawn)	26*	2	·	37*	17
CO[C@H]1CN(C)C(=O)c2ccc(NC(=O)C3CCOCC3)cc2OC[C@H](C)N(Cc2nccs2)C[C@H]1C	·	·	1	·	·
Cc1ccc(S(=O)(=O)N(C)C[C@H]2Oc3ccc(NC(=O)Nc4ccccc4)cc3CC(=O)N([C@H](C)CO)C[C@@H]2C)cc1	·	·	23*	·	·

Screening data deposited in PubChem by several laboratories.
